Experimental data from ChEMBL document CHEMBL1134541, “Potent and selective carboxylic acid-based inhibitors of matrix metalloproteinases” (J Med Chem, 2001).
In brackets after ≈: the same amount, converted by molar mass.

Tests used:
[1] = target: 72 kDa type IV collagenase (Homo sapiens, UniProt P08253); assay: In vitro inhibitory activity against matrix metalloprotease-2
Neutrophil collagenase = Neutrophil collagenase (Homo sapiens, UniProt P22894); assay: Inhibitory activity against matrix metalloprotease-8
Sequence of Neutrophil collagenase (P22894 whole entry): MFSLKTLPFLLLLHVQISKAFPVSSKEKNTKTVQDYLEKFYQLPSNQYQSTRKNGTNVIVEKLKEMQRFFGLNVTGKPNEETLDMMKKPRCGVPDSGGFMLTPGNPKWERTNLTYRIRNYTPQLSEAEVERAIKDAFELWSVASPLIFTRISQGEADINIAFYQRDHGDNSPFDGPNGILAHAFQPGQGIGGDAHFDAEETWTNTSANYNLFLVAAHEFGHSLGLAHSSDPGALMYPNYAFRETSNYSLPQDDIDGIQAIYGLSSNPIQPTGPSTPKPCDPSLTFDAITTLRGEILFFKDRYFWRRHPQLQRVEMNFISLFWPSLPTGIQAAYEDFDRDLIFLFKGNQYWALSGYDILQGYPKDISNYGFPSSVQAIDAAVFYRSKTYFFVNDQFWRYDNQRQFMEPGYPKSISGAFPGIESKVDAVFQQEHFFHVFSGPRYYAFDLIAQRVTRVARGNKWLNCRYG

[2] = target: Matrix metalloproteinase-9 (Homo sapiens, UniProt P14780); assay: In vitro inhibition of human matrix metalloprotease-9
Sequence of Matrix metalloproteinase-9 (P14780 whole entry): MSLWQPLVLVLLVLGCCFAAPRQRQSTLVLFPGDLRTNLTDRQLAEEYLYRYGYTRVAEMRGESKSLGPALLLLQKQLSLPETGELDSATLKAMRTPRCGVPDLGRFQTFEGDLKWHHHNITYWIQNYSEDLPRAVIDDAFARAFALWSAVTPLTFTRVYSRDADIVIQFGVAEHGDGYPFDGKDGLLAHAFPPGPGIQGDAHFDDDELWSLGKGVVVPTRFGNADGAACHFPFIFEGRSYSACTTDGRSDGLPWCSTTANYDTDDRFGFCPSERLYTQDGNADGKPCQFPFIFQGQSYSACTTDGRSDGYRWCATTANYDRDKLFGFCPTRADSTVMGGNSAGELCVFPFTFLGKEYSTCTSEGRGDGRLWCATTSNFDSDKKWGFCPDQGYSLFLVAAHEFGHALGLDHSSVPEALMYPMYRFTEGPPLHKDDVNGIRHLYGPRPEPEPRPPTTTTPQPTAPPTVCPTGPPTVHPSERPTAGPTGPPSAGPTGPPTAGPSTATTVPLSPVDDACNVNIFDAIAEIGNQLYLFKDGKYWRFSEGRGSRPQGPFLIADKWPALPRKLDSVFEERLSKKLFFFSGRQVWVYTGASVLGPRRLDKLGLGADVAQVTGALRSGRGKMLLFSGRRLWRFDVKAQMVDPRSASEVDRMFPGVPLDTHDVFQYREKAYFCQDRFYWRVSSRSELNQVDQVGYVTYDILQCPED
Procedure, shortened: (§1)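 Inhibition of each enzyme (MMP-1 collagenase-1, MMP-2 gelatinase A, MMP-3 stromelysin, MMP-7 matrilysin, MMP-8 collagenase-2, MMP-9 gelatinase B) was measured at pH 7.4 and reported as binding values. Compounds were tested as racemic mixtures. Standard deviations were under 30% of the mean values.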

Matrilysin = target: T1, Matrilysin (Homo sapiens, UniProt P09237); assay: Inhibitory activity against matrix metalloprotease-7; procedure, shortened: as §1
T1 sequence (P09237 whole entry): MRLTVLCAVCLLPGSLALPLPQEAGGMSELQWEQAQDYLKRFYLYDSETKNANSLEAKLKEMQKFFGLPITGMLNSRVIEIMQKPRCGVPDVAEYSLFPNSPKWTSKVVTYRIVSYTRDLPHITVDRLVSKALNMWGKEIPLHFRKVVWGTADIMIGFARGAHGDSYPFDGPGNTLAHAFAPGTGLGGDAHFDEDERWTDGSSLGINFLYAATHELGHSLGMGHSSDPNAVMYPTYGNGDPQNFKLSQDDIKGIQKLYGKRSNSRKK

Interstitial collagenase [3] = target: T2, Interstitial collagenase (Homo sapiens, UniProt P03956); assay: (§2) In vitro inhibitory activity against matrix metalloprotease-1
T2 sequence (P03956 whole entry): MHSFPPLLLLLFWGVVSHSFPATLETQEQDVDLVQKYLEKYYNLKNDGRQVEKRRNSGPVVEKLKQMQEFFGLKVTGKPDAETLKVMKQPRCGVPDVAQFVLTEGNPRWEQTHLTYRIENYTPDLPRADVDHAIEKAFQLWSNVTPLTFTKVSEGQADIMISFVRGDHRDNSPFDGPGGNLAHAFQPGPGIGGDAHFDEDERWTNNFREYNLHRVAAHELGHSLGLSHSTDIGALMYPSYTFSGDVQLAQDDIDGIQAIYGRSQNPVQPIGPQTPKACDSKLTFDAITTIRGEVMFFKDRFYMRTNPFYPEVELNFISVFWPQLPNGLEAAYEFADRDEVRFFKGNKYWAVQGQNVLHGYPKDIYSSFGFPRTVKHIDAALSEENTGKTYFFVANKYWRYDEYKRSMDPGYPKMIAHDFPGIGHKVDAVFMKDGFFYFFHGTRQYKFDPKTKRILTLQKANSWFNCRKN

Stromelysin-1 [4] = target: T3, Stromelysin-1 (Homo sapiens, UniProt P08254); assay: (§3) In vitro inhibitory activity against matrix metalloprotease-3
T3 sequence (P08254 whole entry): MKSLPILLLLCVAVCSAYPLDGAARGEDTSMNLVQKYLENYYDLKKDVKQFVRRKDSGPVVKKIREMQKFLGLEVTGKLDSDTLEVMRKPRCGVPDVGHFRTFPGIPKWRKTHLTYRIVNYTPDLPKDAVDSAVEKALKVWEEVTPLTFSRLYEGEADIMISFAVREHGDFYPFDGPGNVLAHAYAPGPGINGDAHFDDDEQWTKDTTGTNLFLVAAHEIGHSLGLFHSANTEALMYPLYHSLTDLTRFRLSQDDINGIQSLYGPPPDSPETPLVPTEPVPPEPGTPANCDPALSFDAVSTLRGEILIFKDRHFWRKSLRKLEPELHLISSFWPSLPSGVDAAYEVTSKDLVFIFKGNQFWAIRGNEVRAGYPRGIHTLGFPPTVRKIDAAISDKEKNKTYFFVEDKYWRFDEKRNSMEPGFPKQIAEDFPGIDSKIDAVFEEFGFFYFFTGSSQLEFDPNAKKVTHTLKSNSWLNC

Collagenase 3 = Collagenase 3 (Homo sapiens, UniProt P45452); assay: In vitro inhibitory activity against matrix metalloprotease-13
Interstitial collagenase [5] = target: T2, Interstitial collagenase; assay: as §2; procedure, shortened: as §1; remark: listed apart in the source
Stromelysin-1 [6] = target: T3, Stromelysin-1; assay: as §3; procedure, shortened: as §1; remark: listed apart in the source

Sequence of 72 kDa type IV collagenase (P08253 whole entry): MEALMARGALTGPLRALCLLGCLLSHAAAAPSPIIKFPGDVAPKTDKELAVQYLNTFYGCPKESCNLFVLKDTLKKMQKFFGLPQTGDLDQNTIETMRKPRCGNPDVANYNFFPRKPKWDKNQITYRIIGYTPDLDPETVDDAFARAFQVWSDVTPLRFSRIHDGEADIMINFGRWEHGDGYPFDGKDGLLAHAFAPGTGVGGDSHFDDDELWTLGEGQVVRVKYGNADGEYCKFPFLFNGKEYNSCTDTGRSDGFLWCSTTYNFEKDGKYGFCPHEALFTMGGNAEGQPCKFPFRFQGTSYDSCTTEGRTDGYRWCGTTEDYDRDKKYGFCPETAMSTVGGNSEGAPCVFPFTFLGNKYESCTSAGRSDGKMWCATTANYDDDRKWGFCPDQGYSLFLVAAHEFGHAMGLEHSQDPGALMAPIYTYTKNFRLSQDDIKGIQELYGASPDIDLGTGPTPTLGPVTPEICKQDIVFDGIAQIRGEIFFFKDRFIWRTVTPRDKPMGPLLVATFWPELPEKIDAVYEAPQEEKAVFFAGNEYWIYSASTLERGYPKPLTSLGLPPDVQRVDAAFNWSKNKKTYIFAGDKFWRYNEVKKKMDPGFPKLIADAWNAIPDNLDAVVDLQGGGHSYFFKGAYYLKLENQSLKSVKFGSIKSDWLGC

Row | Compound | IC50 [1] [nM] | IC50 (Neutrophil collagenase) [nM] | IC50 [2] [nM] | IC50 (Matrilysin) [nM] | IC50 (Interstitial collagenase [3]) [nM] | IC50 (Stromelysin-1 [4]) [nM] | IC50 (Collagenase 3) [nM] | solubility (physchem) [µg/mL] | IC50 (Interstitial collagenase [5]) [nM] | IC50 (Stromelysin-1 [6]) [nM]
1 | COc1ccc(-c2ccc(S(=O)(=O)NC(CC#Cc3ccccc3)C(=O)O)cc2)cc1 (centres undefined) | 12.5 | 9.4 | 553 | > 10000 | – | – | – | – | – | –
2 | COc1ccc(-c2ccc(S(=O)(=O)N[C@@H](C(=O)O)C3CCN(C(=O)OC(C)(C)C)CC3)cc2)cc1 | – | – | 6.6 | 3660 | 1370 | 33.7 | – | – | – | –
3 | COCCOC(=O)N1CCC(C(NS(=O)(=O)c2ccc(-c3ccc(SC)cc3)cc2)C(=O)O)CC1 (centres undefined) | 0.4 | 1.8 | 7.3 | 1020 | 1080 | 40.6 | 1 | 3500 (≈ 6.7 mM) | – | –
4 | COC(=O)N1CCC(C(NS(=O)(=O)c2ccc(-c3ccc(OC)cc3)cc2)C(=O)O)CC1 (centres undefined) | 2.8 | – | 177 | 5650 | 5210 | 657 | – | – | – | –
5 | COCCOC(=O)N1CCC(C(C(=O)O)N(C)S(=O)(=O)c2ccc(-c3ccc(OC)cc3)cc2)CC1 (centres undefined) | 0.9 | – | 13.9 | 3950 | 1850 | 69.6 | – | – | – | –
6 | COCCOC(=O)N1CCC(C(NS(=O)(=O)c2ccc(-c3ccccc3)cc2)C(=O)O)CC1 (centres undefined) | 24.2 | 44.8 | 415 | > 10000 | 6050 | 418 | 55.3 | – | – | –
7 | COCCOC(=O)N1CCC(C(C(=O)O)N(CCOC)S(=O)(=O)c2ccc(-c3ccc(OC)cc3)cc2)CC1 (centres undefined) | 0.6 | 2.4 | 9.1 | 2650 | 1220 | 45.5 | 1 | 11100 (≈ 19.6 mM) | – | –
8 | COc1ccc(-c2ccc(S(=O)(=O)N[C@H](C(=O)O)C3CCN(C(=O)OC(C)(C)C)CC3)cc2)cc1 | – | – | 71.5 | 8510 | 3490 | 345 | – | – | – | –
9 | COc1ccc(-c2ccc(S(=O)(=O)N[C@H](C(=O)O)C(C)C)cc2)cc1 | 6.6 | 10.6 | 747 | > 10000 | – | 1890 | 24.2 | – | 8710 | –
10 | COc1ccc(-c2ccc(S(=O)(=O)NC(C(=O)O)C3CCN(C(=O)CC(C)C)CC3)cc2)cc1 (centres undefined) | 3.2 | – | 137 | 4370 | 4900 | 739 | – | – | – | –
11 | COc1ccc(-c2ccc(S(=O)(=O)NC(C(=O)O)C3CCNCC3)cc2)cc1 (centres undefined) | 53 | 30.2 | 1760 | 4240 | 3890 | – | 264 | – | – | 4840
12 | COCCOC(=O)N1CCC(C(NS(=O)(=O)c2ccc(Oc3ccccc3)cc2)C(=O)O)CC1 (centres undefined) | 58.1 | 25.8 | 597 | > 10000 | > 10000 | 399 | 140 | – | – | –
13 | COc1ccc(-c2ccc(S(=O)(=O)NC(C(=O)O)C3CCN(C(=O)OC(C)(C)C)CC3)cc2)cc1 (centres undefined) | – | – | 5.4 | 2590 | 1420 | 56.4 | – | – | – | –
14 | COc1ccc(-c2ccc(S(=O)(=O)NC(C(=O)O)C3CCN(C(=O)N4CCOCC4)CC3)cc2)cc1 (centres undefined) | 1.1 | – | 50.8 | 8570 | 1760 | 221 | – | – | – | –
15 | COc1ccc(-c2ccc(S(=O)(=O)NC(C(=O)O)C3CCN(C(=O)OC(C)C)CC3)cc2)cc1 (centres undefined) | < 0.4 | 1.5 | 11.7 | 1740 | 1400 | 41.8 | 1 | 130 (≈ 0.265 mM) | – | –
16 | O=C(CC(CSc1ccccc1)C(=O)O)c1ccc(-c2ccc(Cl)cc2)cc1 (centres undefined) | 91.3 | 303 | 3110 | > 10000 | > 10000 | – | 1570 | – | – | –
17 | CCOC(=O)N1CCC(C(NS(=O)(=O)c2ccc(-c3ccc(OC)cc3)cc2)C(=O)O)CC1 (centres undefined) | 1 | – | 94.9 | 9870 | 2760 | 162 | – | – | – | –
18 | CCCCOc1ccc(S(=O)(=O)NC(C(=O)O)C2CCN(C(=O)OCCOC)CC2)cc1 (centres undefined) | 549 | 294 | 2990 | > 10000 | > 10000 | 678 | 791 | – | – | –
19 | COCCOC(=O)N1CCC(C(C(=O)O)N(Cc2ccccn2)S(=O)(=O)c2ccc(-c3ccc(OC)cc3)cc2)CC1 (centres undefined) | 1 | 3.2 | 18.7 | 3640 | 3310 | 86.1 | 3 | – | – | –
20 | COCCOC(=O)N1CCC(C(NS(=O)(=O)c2ccc(-c3ccc(OC)cc3)cc2)C(=O)O)CC1 (stereo in doubt; 13g) | 0.8 | 3.4 | 55 | 4110 | – | 133 | 3.5 | 8070 (≈ 15.9 mM) | – | –
21 | COCCOC(=O)N1CCC(C(NS(=O)(=O)c2ccc(-c3ccc(OC)cc3)cc2)C(=O)O)CC1 (stereo in doubt; 14i) | – | 0.5 | < 0.4 | – | – | 13.8 | 0.4 | – | – | –
